Test results: ChEMBL document CHEMBL2331540, “Synthesis and SAR study of pyrrolo[3,4-b]pyridin-7(6H)-one derivatives as melanin concentrating hormone receptor 1 (MCH-R1) antagonists” (Bioorg Med Chem Lett, 2013)
Values after ≈ are worked out from the molar mass of the structure shown.

tested on: not listed separately; test: Aqueous solubility of the compound; format: physicochemical; details: buffer

| solubility [µg/mL] | SMILES |
| --- | --- |
| 104 (≈ 217 µM) | COc1cc(N2Cc3ccc(Sc4ccc(F)cc4)nc3C2=O)ccc1OCCN1CCCC1 |

tested on: not listed separately; test: Half life in rat at 10 mg/kg, po and iv; format: ADME, organism-based; set-up: dose 10 mg/kg, route oral; details: in vivo
How it was run: (§1)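 Rats dosed at 10 mg/kg by both iv and po routes, n = 3; plasma pharmacokinetic parameters derived from the iv/po study.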

| half-life [h] | SMILES |
| --- | --- |
| 2.8 | COc1cc(N2Cc3ccc(Sc4ccccc4)nc3C2=O)ccc1OCCN1CCCC1 |
| 3.4 | COc1cc(N2Cc3ccc(Sc4ccc(F)cc4)nc3C2=O)ccc1OCCN1CCCC1 |

tested on: Rattus norvegicus; test: Volume of distribution at steady state in rat at 10 mg/kg, po and iv; format: ADME, organism-based; set-up: dose 10 mg/kg, route oral; details: in vivo; how it was run: as §1

| Vdss [L/kg] | SMILES |
| --- | --- |
| 22.7 | COc1cc(N2Cc3ccc(Sc4ccccc4)nc3C2=O)ccc1OCCN1CCCC1 |
| 8.3 | COc1cc(N2Cc3ccc(Sc4ccc(F)cc4)nc3C2=O)ccc1OCCN1CCCC1 |

target: CYP2D6 (Homo sapiens, UniProt P10635); test: Inhibition of CYP2D6 (unknown origin) at 10 uM relative to control; format: ADME; details: not given
Sequence (P10635 whole entry): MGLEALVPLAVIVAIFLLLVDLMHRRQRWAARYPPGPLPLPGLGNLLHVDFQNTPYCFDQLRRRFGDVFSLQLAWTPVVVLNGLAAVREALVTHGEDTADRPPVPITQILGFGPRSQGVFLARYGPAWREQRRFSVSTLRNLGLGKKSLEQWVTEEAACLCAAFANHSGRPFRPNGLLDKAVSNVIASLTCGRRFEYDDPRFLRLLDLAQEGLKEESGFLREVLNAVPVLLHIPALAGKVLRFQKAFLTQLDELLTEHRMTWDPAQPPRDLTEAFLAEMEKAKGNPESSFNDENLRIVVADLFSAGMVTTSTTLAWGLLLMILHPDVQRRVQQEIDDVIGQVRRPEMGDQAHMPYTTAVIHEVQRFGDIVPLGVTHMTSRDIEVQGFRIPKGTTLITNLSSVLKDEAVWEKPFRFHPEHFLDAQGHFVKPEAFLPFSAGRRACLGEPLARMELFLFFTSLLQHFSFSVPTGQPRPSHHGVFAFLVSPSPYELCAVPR

| inhibition at 10 µM [%] | SMILES |
| --- | --- |
| < 10 | COc1cc(N2Cc3ccc(Sc4ccc(F)cc4)nc3C2=O)ccc1OCCN1CCCC1 |

target: CYP3A4 (Homo sapiens, UniProt P08684); test: Inhibition of CYP3A4 (unknown origin) at 10 uM relative to control; format: ADME; details: not given
Sequence (P08684 whole entry): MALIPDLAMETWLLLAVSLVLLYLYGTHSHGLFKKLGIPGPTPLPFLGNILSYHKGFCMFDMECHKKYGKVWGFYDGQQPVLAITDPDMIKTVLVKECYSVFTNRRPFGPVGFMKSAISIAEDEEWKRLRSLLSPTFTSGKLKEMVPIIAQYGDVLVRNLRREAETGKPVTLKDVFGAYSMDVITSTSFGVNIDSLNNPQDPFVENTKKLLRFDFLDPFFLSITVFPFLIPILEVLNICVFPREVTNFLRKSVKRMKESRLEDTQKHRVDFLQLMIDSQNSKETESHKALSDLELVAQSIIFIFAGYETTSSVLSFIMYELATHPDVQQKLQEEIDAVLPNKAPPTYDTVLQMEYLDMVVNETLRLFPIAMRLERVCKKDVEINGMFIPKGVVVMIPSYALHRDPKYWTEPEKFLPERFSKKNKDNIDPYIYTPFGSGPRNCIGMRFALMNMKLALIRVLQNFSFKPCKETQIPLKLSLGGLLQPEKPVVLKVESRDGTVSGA

| inhibition at 10 µM [%] | SMILES |
| --- | --- |
| < 10 | COc1cc(N2Cc3ccc(Sc4ccc(F)cc4)nc3C2=O)ccc1OCCN1CCCC1 |

tested on: not listed separately; test: Metabolic stability in rat liver microsomes measured for 30 mins; format: ADME, Microsome; details: read-out: Stability
How it was run: (§2)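 Test compound incubated 30 min with human or rat liver microsomes; stability given as percent remaining.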

| remaining at 0.5 h [%] | SMILES |
| --- | --- |
| 79 | COc1cc(N2Cc3ccc(Sc4ccc(F)cc4)nc3C2=O)ccc1OCCN1CCCC1 |

tested on: not listed separately; test: Metabolic stability in human liver microsomes measured for 30 mins; format: ADME, Microsome; details: read-out: Stability; how it was run: as §2

| remaining at 0.5 h [%] | SMILES |
| --- | --- |
| 97 | COc1cc(N2Cc3ccc(Sc4ccc(F)cc4)nc3C2=O)ccc1OCCN1CCCC1 |

tested on: Rattus norvegicus; test: Oral bioavailability in rat at 10 mg/kg; format: ADME, organism-based; details: in vivo; how it was run: as §1

| F [%] | SMILES |
| --- | --- |
| 35 | COc1cc(N2Cc3ccc(Sc4ccccc4)nc3C2=O)ccc1OCCN1CCCC1 |
| 92 | COc1cc(N2Cc3ccc(Sc4ccc(F)cc4)nc3C2=O)ccc1OCCN1CCCC1 |

tested on: Rattus norvegicus; test: AUC in rat at 10 mg/kg, po; format: ADME, organism-based, Plasma; set-up: dose 10 mg/kg, route oral; details: in vivo; how it was run: as §1

| AUC [ng·h/mL] | SMILES |
| --- | --- |
| 320 | COc1cc(N2Cc3ccc(Sc4ccccc4)nc3C2=O)ccc1OCCN1CCCC1 |
| 5700 | COc1cc(N2Cc3ccc(Sc4ccc(F)cc4)nc3C2=O)ccc1OCCN1CCCC1 |

target: Melanin-concentrating hormone receptor 1 (Homo sapiens, UniProt Q99705); test: Displacement of Eu-MCH from human MCHR1 expressed in CHO cell membranes by TRF assay; details: not given
How it was run: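 Competitive binding on membranes of CHO cells expressing human MCH-R1, with Eu-labeled MCH as tracer; bound label read by time-resolved fluorometry, values given as IC50.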

Chain of Melanin-concentrating hormone receptor 1 (Q99705 whole entry): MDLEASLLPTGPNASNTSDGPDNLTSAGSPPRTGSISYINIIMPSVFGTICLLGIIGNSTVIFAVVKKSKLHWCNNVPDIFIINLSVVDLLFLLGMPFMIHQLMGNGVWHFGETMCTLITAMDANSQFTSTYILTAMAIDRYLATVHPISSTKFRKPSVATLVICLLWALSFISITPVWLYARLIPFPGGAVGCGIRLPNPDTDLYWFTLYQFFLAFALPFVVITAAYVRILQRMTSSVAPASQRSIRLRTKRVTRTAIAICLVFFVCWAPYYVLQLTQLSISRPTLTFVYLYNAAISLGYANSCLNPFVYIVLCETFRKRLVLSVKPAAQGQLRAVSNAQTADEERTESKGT

| SMILES | IC50 [nM] |
| --- | --- |
| COc1cc(N2Cc3ccc(Sc4ccccc4)nc3C2=O)ccc1OCCN1CCCC1 | 20 |
| COc1cc(N2Cc3ccc(Sc4ccc(Cl)cc4)nc3C2=O)ccc1OCCN1CCCC1 | 40 |
| COc1cc(N2Cc3ccc(Sc4ccc(C)cc4)nc3C2=O)ccc1OCCN1CCCC1 | 60 |
| COc1ccc(Sc2ccc3c(n2)C(=O)N(c2ccc(OCCN4CCCC4)c(OC)c2)C3)cc1 | 100 |
| COc1cc(N2Cc3ccc(Sc4ccc(F)cc4Cl)nc3C2=O)ccc1OCCN1CCCC1 | 80 |
| COc1cc(N2Cc3ccc(Sc4ccc(F)c(Cl)c4)nc3C2=O)ccc1OCCN1CCCC1 | 50 |
| COc1cc(N2Cc3ccc(-c4cccc(C)c4C)nc3C2=O)ccc1OCCN1CCCC1 | 190 |
| COc1cc(N2Cc3ccc(-c4cc(C)ccc4C)nc3C2=O)ccc1OCCN1CCCC1 | 300 |
| COc1cc(N2Cc3ccc(-c4ccc(C)c(C)c4)nc3C2=O)ccc1OCCN1CCCC1 | 180 |
| COc1cc(N2Cc3ccc(Cc4ccccc4)nc3C2=O)ccc1OCCN1CCCC1 | 70 |
| COc1cc(N2Cc3ccc(Cc4ccccc4C)nc3C2=O)ccc1OCCN1CCCC1 | 720 |
| COc1cc(N2Cc3ccc(Cc4ccc(F)cc4)nc3C2=O)ccc1OCCN1CCCC1 | 80 |
| COc1cc(N2Cc3ccc(Cc4ccc(Cl)cc4)nc3C2=O)ccc1OCCN1CCCC1 | 120 |
| COc1cc(N2Cc3ccc(Cc4ccc(C(C)(C)C)cc4)nc3C2=O)ccc1OCCN1CCCC1 | 1910 |
| COc1cc(N2Cc3ccc(-c4ccccc4F)nc3C2=O)ccc1OCCN1CCCC1 | 4130 |
| CCCc1ccc(-c2ccc3c(n2)C(=O)N(c2ccc(OCCN4CCCC4)c(OC)c2)C3)cc1 | 210 |
| C=Cc1ccc(-c2ccc3c(n2)C(=O)N(c2ccc(OCCN4CCCC4)c(OC)c2)C3)cc1 | 130 |
| COc1ccc(-c2ccc3c(n2)C(=O)N(c2ccc(OCCN4CCCC4)c(OC)c2)C3)cc1 | 340 |
| COc1cc(N2Cc3ccc(-c4ccccc4Cl)nc3C2=O)ccc1OCCN1CCCC1 | 510 |
| COc1cc(N2Cc3ccc(-c4ccc(Cl)cc4)nc3C2=O)ccc1OCCN1CCCC1 | 440 |

Further compounds by falling IC50, results first:

| IC50 [nM] | SMILES |
| --- | --- |
| 10000 | COc1cc(N2Cc3ccc(-c4ccc(C#N)cc4)nc3C2=O)ccc1OCCN1CCCC1 |
| 10000 | COc1cc(N2Cc3ccc(-c4ccccc4)nc3C2=O)ccc1OCCN1CCCC1 |
| 7110 | COc1cc(N2Cc3ccc(-c4ccccc4OC)nc3C2=O)ccc1OCCN1CCCC1 |
| 5650 | COc1cc(N2Cc3ccc(-c4cccc(Cl)c4)nc3C2=O)ccc1OCCN1CCCC1 |
| 3100 | COc1cc(N2Cc3ccc(-c4ccc(F)cc4)nc3C2=O)ccc1OCCN1CCCC1 |
| 2780 | CCCCc1ccc(-c2ccc3c(n2)C(=O)N(c2ccc(OCCN4CCCC4)c(OC)c2)C3)cc1 |
| 2010 | COc1cccc(-c2ccc3c(n2)C(=O)N(c2ccc(OCCN4CCCC4)c(OC)c2)C3)c1 |
| 2000 | CCc1ccccc1-c1ccc2c(n1)C(=O)N(c1ccc(OCCN3CCCC3)c(OC)c1)C2 |
| 1040 | COc1cc(N2Cc3ccc(-c4ccccc4C)nc3C2=O)ccc1OCCN1CCCC1 |
| 540 | COc1cc(N2Cc3ccc(-c4ccc(C(F)(F)F)cc4)nc3C2=O)ccc1OCCN1CCCC1 |
| 410 | COc1cc(N2Cc3ccc(Cc4cccc(F)c4)nc3C2=O)ccc1OCCN1CCCC1 |
| 320 | COc1cc(N2Cc3ccc(-c4ccc(C(C)(C)C)cc4)nc3C2=O)ccc1OCCN1CCCC1 |
| 160 | COc1cc(N2Cc3ccc(Cc4ccc(C)cc4)nc3C2=O)ccc1OCCN1CCCC1 |
| 90 | COc1cc(N2Cc3ccc(-c4ccc(C(C)C)cc4)nc3C2=O)ccc1OCCN1CCCC1 |
| 80 | COc1cc(N2Cc3ccc(-c4ccc(C)cc4)nc3C2=O)ccc1OCCN1CCCC1 |
| 60 | COc1cc(N2Cc3ccc(Sc4ccc(F)cc4F)nc3C2=O)ccc1OCCN1CCCC1 |
| 50 | COc1cc(N2Cc3ccc(Sc4ccc(F)c(F)c4)nc3C2=O)ccc1OCCN1CCCC1 |
| 50 | CCc1ccc(-c2ccc3c(n2)C(=O)N(c2ccc(OCCN4CCCC4)c(OC)c2)C3)cc1 |
| 30 | COc1cc(N2Cc3ccc(Sc4ccc(F)cc4)nc3C2=O)ccc1OCCN1CCCC1 |

tested on: not listed separately; test: Permeability of the compound by PAMPA; format: ADME; details: read-out: permeability

| Papp [×10⁻⁶ cm/s] | SMILES |
| --- | --- |
| 1.9 | COc1cc(N2Cc3ccc(Sc4ccc(F)cc4)nc3C2=O)ccc1OCCN1CCCC1 |
